From ChEMBL document CHEMBL2203269, “Target-Activated Prodrugs (TAPs) for the Autoregulated Inhibition of MMP12” (ACS Med Chem Lett, 2012)
Residues, ends and D or L forms follow the SMILES beside them. *: point of attachment. Benzenesulfonyl(4-Ph) = O=S(=O)(c1ccc(-c2ccccc2)cc1)*; Benzenesulfonyl(4-OMe) = COc1ccc(S(=O)(=O)*)cc1

Columns and labels:
[1] = molecular target: Macrophage metalloelastase (Homo sapiens, UniProt P39900); test: Inhibition of human MMP12 by FRET reporter assay
Procedure, shortened: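 Recombinant human MMP12 activity was read with the fluorogenic FRET reporter substrate LaRee5. Inhibition constants were reported as IC50.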

[2] = Half life in TCN buffer at pH 7.5; format: physicochemical
Procedure, shortened: (§1)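 Compounds incubated without enzyme in TCN buffer, pH 7.5, at 37 °C. Spontaneous hydrolysis of the N-acylated sulfonamide was followed by HPLC over time, and half-lives (h) were derived from the traces.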

[3] = Stability of compound in fetal calf serum; format: ADME; details: cattle
[4] = Stability of compound in heat inactivated fetal calf serum; format: ADME; details: cattle
[5] = Drug metabolism in TCN buffer assessed as hydrolysis at pH 7.5; format: physicochemical; procedure, shortened: as §1

Macrophage metalloelastase, sequence (P39900 whole entry): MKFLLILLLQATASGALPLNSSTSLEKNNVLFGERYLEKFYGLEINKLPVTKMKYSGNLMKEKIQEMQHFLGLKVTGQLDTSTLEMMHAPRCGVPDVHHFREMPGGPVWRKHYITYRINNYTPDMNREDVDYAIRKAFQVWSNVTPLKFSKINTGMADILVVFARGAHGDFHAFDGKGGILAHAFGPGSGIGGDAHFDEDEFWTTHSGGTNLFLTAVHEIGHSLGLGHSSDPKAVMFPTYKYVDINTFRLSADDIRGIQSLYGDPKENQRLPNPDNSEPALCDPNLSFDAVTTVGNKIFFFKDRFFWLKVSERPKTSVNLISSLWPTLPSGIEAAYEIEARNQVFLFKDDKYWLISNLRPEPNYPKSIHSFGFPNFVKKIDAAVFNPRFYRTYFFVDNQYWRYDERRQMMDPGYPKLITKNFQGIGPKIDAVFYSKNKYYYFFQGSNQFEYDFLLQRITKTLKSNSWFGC

| Compound | IC50 [1] | half-life [2] | also measured |
| --- | --- | --- | --- |
| O=C(O)CNS(=O)(=O)c1ccc(-c2ccccc2)cc1 | 0.29 µM |  |  |
| COc1ccc(S(=O)(=O)N(CC(=O)O)C(=O)CNC(=O)[C@H](CC(C)C)NC(=O)[C@@H]2CCCN2C(=O)OCc2ccccc2)cc1 |  | 27 h |  |
| COc1ccc(S(=O)(=O)N(CC(=O)N[C@@H](CC(C)C)C(=O)N[C@@H](CCC(=O)O)C(=O)N[C@@H](CCC(=O)O)C(=O)N[C@@H](C)C(N)=O)C(=O)CNC(=O)[C@@H]2CCCN2C(=O)OCc2ccccc2)cc1 |  | 6.4 h |  |
| CC(C)C[C@H](NC(=O)CN(C(=O)[C@H](CC(C)C)NC(=O)[C@@H]1CCCN1C(=O)OCc1ccccc1)S(=O)(=O)c1ccc(-c2ccccc2)cc1)C(=O)N[C@@H](CCC(=O)O)C(=O)N[C@@H](CCC(=O)O)C(=O)N[C@@H](C)C(N)=O |  | 5.1 h | Stability [3]: Stable; Stability [4]: Stable |
| COc1ccc(S(=O)(=O)N(CC(=O)N[C@@H](CC(C)C)C(=O)N[C@@H](CCC(=O)O)C(=O)N[C@@H](CCC(=O)O)C(=O)N[C@@H](C)C(N)=O)C(=O)[C@H](CC(C)C)NC(=O)[C@@H]2CCCN2C(=O)OCc2ccccc2)cc1 |  | 28 h |  |
| CC(C)C[C@H](NC(=O)[C@@H]1CCCN1C(=O)OCc1ccccc1)C(=O)N(CC(=O)O)S(=O)(=O)c1ccc(-c2ccccc2)cc1 | 13 µM | 27 h | Stability [3]: Stable; Stability [4]: Stable |
| COc1ccc(S(=O)(=O)N(CC(=O)O)C(=O)[C@H](CC(C)C)NC(=O)[C@@H]2CCCN2C(=O)OCc2ccccc2)cc1 |  | 77 h |  |
| COc1ccc(S(=O)(=O)NCC(=O)N[C@@H](CC(C)C)C(=O)N[C@@H](CCC(=O)O)C(=O)N[C@@H](CCC(=O)O)C(=O)N[C@@H](C)C(N)=O)cc1 ({Benzenesulfonyl(4-OMe)}-GLEEA-NH2) |  |  | Drug metabolism [5]: Not Active |
| CC(C)C[C@H](NC(=O)CNS(=O)(=O)c1ccc(-c2ccccc2)cc1)C(=O)N[C@@H](CCC(=O)O)C(=O)N[C@@H](CCC(=O)O)C(=O)N[C@@H](C)C(N)=O ({Benzenesulfonyl(4-Ph)}-GLEEA-NH2) | 48 µM |  | Drug metabolism [5]: Not Active |
